ChEMBL document CHEMBL2401709 (J Med Chem, 2013)
Calls of active or inactive are those of the source. The rule behind the calls is not given here.

Key:
[1] = test system: MCF7; assay: Cytotoxicity against human MCF7 cells assessed as growth inhibition after 72 hrs by calcein AM staining-based fluoroscence assay; format: functional, cell-based; conditions: MCF7, 72 h
[2] = test system: G-361; assay: Induction of apoptosis in human G361 cells assessed as caspase 3/7 activation using Ac-DEVD-AMC as substrate at 300 nM after 24 hrs by fluorimetry assay; format: functional, cell-based
[3] = molecular target: CDK7/Cyclin H/MNAT1 (Homo sapiens, UniProt P50613); assay: Inhibition of CDK7/Cyclin-H/MAT 1 (unknown origin) using (YSPTSPS)2KK peptide as substrate; format: protein-complex assay
CDK7/Cyclin H/MNAT1, sequence (P51946 whole entry): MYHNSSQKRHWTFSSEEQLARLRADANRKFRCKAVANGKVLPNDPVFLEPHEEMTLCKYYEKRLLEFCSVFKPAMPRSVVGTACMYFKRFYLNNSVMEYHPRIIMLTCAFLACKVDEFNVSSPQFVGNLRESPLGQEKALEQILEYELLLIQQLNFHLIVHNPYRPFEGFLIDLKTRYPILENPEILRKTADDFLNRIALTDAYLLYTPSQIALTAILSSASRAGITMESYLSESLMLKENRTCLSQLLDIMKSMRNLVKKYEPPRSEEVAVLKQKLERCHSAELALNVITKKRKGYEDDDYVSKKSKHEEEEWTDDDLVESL
CDK7/Cyclin H/MNAT1, sequence (P50613 whole entry): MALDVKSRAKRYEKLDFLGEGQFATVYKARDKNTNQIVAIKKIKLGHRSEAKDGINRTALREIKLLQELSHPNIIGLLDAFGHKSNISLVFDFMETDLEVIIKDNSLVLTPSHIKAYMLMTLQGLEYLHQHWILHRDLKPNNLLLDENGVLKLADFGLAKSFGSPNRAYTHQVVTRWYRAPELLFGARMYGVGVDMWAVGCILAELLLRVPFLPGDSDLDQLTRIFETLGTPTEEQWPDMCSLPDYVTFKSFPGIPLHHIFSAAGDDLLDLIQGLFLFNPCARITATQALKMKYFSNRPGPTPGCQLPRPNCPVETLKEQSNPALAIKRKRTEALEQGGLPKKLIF
CDK7/Cyclin H/MNAT1, sequence (P51948 whole entry, further chain): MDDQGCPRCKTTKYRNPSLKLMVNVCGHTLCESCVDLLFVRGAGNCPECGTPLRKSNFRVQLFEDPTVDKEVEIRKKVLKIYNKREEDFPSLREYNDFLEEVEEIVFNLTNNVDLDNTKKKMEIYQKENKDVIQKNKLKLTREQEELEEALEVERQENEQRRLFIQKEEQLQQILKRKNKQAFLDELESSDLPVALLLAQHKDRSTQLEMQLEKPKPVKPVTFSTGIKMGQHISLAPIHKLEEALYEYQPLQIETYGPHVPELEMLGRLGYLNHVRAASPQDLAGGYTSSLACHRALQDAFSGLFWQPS
Summary of the method: (§1)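 CDK5/p35, CDK7/cyclin H/MAT1 and CDK9/cyclin T1 in 10 μL reactions with 0.05 μCi [γ-33P]ATP. CDK5 used 1 mg/mL histone H1 with 0.15 μM ATP. CDK7 and CDK9 used (YSPTSPS)2KK with 1.5 μM ATP. Stopped with H3PO4, spotted on P-81, washed. IC50 from dose-response curves.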

[4] = test system: G-361; assay: Induction of apoptosis in human G361 cells assessed as induction of caspase-9 clevage at 300 nM after 24 hrs by immunoblotting analysis; format: functional, cell-based
Summary of the method: (§2)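 Treated G361 cells harvested into Laemmli sample buffer. Proteins resolved by SDS-PAGE and blotted to nitrocellulose. Membranes blocked, probed overnight with specific primary antibodies, then peroxidase-conjugated secondaries. ECL detection by CCD camera. Actin served as loading control.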

[5] = test system: G-361; assay: Induction of apoptosis in human G361 cells assessed as induction of caspase-7 clevage at 300 nM after 24 hrs by immunoblotting analysis; format: functional, cell-based; summary of the method: as §2
[6] = test system: G-361; assay: Induction of apoptosis in human G361 cells assessed as induction of PARP-1 clevage at 80 nM after 24 hrs by immunoblotting analysis; format: functional, cell-based; summary of the method: as §2
[7] = test system: G-361; assay: Induction of apoptosis in human G361 cells assessed as increase of caspase 3/7 activation using Ac-DEVD-AMC as substrate at 20 to 1280 nM after 24 hrs by fluorimetry assay; format: functional, cell-based
[8] = molecular target: Cyclin-dependent kinase 7 (Homo sapiens) (UniProt P50613); assay: Inhibition of CDK7 in human G361 cells assessed as reduction of phosphorylation of CDK1 at T161 by immunoblotting analysis; format: cell-based; conditions: G-361; summary of the method: as §2
Cyclin-dependent kinase 7 (Homo sapiens), sequence (P50613 whole entry): as the sequence (P50613 whole entry) above

[9] = test system: G-361; assay: Induction of apoptosis in human G361 cells assessed as reduction of retinoblastoma protein level at 640 nM after 16 hrs by immunoblotting analysis; format: functional, cell-based; summary of the method: as §2
[10] = molecular target: Cyclin-dependent kinase 9 (Homo sapiens) (UniProt P50750); assay: Inhibition of CDK9-mediated RNA polymerase 2 phosphorylation at ser2 in human G361 cells at 300 nM after 24 hrs by immunoblotting analysis; format: cell-based; conditions: G-361; summary of the method: as §2
Cyclin-dependent kinase 9 (Homo sapiens), sequence (P50750 whole entry): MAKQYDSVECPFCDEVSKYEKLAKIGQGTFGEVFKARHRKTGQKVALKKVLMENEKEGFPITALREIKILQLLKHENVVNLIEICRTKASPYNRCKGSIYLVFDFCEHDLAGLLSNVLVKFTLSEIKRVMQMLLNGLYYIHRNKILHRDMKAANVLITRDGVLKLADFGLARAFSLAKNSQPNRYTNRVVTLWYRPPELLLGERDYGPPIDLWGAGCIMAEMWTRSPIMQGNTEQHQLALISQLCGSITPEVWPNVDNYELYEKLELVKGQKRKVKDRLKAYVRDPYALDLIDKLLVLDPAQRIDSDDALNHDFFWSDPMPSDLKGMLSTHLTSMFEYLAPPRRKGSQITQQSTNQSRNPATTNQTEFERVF

[11] = test system: G-361; assay: Cytotoxicity against human G361 cells assessed as growth inhibition after 72 hrs by calcein AM staining-based fluoroscence assay; format: functional, cell-based; conditions: G-361, 72 h
[12] = test system: G-361; assay: Induction of apoptosis in human G361 cells assessed as induction of caspase-3 clevage at 300 nM after 24 hrs by immunoblotting analysis; format: functional, cell-based; summary of the method: as §2
[13] = test system: G-361; assay: Induction of apoptosis in human G361 cells assessed as dephosphorylation of RNA polymerase 2 at Ser5 at 640 nM up to 1 hr by immunoblotting analysis; format: functional, cell-based; summary of the method: as §2
[14] = molecular target: CDK9/cyclin T1 (Homo sapiens, UniProt P50750); assay: Inhibition of CDK9/Cyclin T1 (unknown origin) using (YSPTSPS)2KK peptide as substrate; format: protein-complex assay; summary of the method: as §1
CDK9/cyclin T1, sequence (O60563 whole entry): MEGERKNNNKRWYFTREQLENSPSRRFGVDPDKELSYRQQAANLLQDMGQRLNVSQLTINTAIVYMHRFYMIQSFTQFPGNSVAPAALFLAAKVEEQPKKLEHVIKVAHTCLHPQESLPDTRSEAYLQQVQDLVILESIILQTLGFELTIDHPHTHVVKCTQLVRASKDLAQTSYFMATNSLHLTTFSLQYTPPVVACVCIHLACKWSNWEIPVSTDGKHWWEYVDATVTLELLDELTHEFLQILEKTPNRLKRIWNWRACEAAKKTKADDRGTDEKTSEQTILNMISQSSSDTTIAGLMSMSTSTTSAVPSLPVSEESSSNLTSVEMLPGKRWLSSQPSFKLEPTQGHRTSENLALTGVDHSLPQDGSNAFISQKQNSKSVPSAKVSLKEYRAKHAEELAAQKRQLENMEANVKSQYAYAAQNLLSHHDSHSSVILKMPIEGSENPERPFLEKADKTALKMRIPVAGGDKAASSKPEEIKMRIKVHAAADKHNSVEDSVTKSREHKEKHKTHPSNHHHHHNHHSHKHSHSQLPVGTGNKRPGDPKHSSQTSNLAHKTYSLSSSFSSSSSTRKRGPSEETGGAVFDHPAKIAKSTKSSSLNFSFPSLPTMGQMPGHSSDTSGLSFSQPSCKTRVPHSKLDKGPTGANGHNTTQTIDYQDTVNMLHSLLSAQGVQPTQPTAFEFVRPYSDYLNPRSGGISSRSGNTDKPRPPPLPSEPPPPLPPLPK
CDK9/cyclin T1, sequence (P50750 whole entry): as the sequence (P50750 whole entry) above

[15] = test system: G-361; assay: Induction of apoptosis in human G361 cells assessed as dephosphorylation of retinoblastoma protein at Ser612 at 640 nM up to 1 hr by immunoblotting analysis; format: functional, cell-based; summary of the method: as §2
[16] = molecular target: Cyclin-dependent kinase 2 (Homo sapiens) (UniProt P24941); assay: Inhibition of CDK2 in human G361 cells sensitized with nocodazole assessed as NPM phosphorylation at Thr199 at 640 nM after 4 hrs by immunoblotting analysis; format: cell-based; conditions: G-361
Summary of the method: (§3)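 G361 cells arrested in mitosis with nocodazole, then dosed with compound. Lysates in Laemmli buffer were immunoblotted on nitrocellulose with antibodies to phospho-PP1α (T320) and phospho-NPM (T199). Peroxidase secondaries with ECL detection.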

[17] = test system: K562; assay: Cytotoxicity against human K562 cells assessed as growth inhibition after 72 hrs by calcein AM staining-based fluoroscence assay; format: functional, cell-based; conditions: K562, 72 h
[18] = test system: G-361; assay: Induction of apoptosis in human G361 cells assessed as caspase 9 activation using Ac-DEHD-AMC as substrate at 300 nM after 24 hrs by fluorimetry assay; format: functional, cell-based; conditions: in the assay text read “Ac-LEHD-AMC” for “Ac-DEHD-AMC”
Summary of the method: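 G361 lysates were made in CHAPS extraction buffer, pH 7.4, clarified at 10000g, and protein-equalized. They were incubated 24 h with 100 μM Ac-LEHD-AMC in 100 mM HEPES pH 7.5, 0.5 mM EDTA, 20% glycerol, 5 mM DTT. AMC fluorescence read at 355/460 nm (ex/em).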

[19] = molecular target: CDK2/CDK4 (Homo sapiens) (UniProt P11802+P24941); assay: Inhibition of CDK2/4-mediated retinoblastoma protein phosphorylation at ser780 in human G361 cells at 300 nM after 24 hrs by immunoblotting analysis; format: cell-based; conditions: G-361; summary of the method: as §2
[20] = test system: G-361; assay: Induction of apoptosis in human G361 cells assessed as increase of activated caspase 3/7 level using Ac-DEVD-AMC as substrate at 20 to 1280 nM after 24 hrs by fluorimetry assay
[21] = test system: HOS; assay: Cytotoxicity against human HOS cells assessed as growth inhibition after 72 hrs by calcein AM staining-based fluoroscence assay; format: functional, cell-based
[22] = molecular target: T1, Cyclin-dependent kinase 1 (Homo sapiens, UniProt P06493); assay: Inhibition of CDK1 in human G361 cells sensitized with nocodazole assessed as PP1alpha phosphorylation at Thr320 at 640 nM after 8 hrs by immunoblotting analysis; format: cell-based; conditions: G-361; summary of the method: as §3
T1 sequence (P06493 whole entry, looked up): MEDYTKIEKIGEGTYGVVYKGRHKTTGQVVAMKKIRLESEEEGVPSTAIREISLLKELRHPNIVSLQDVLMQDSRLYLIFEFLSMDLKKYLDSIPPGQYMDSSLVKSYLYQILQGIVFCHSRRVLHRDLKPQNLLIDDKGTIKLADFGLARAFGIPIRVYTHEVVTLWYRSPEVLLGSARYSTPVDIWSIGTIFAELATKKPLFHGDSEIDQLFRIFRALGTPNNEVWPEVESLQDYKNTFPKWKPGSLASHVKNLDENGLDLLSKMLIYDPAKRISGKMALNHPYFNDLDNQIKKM

[23] = test system: G-361; assay: Induction of apoptosis in human G361 cells assessed as induction of PARP-1 clevage at 640 nM after 16 hrs by immunoblotting analysis; format: functional, cell-based; summary of the method: as §2
[24] = test system: HeLa; assay: Cytotoxicity against human HeLa cells assessed as growth inhibition after 72 hrs by calcein AM staining-based fluoroscence assay; format: functional, cell-based
[25] = molecular target: Cyclin-dependent kinase 2/cyclin E1 (Homo sapiens, UniProt P24941); assay: Inhibition of human recombinant CDK2/Cyclin E expressed in baculovirus infected sf9 cells using histone H1 as substrate
[26] = test system: G-361; assay: Induction of apoptosis in human G361 cells assessed as reduction of RNA polymerase 2 level at 640 nM after 16 hrs by immunoblotting analysis; format: functional, cell-based; summary of the method: as §2
[27] = test system: G-361; assay: Induction of apoptosis in human G361 cells assessed as caspase 3/7 activation at 640 nM after 16 hrs by Ac-DEVD-AMC-based fluorimetry assay; format: functional, cell-based
[28] = test system: G-361; assay: Induction of apoptosis in human G361 cells assessed as decrease in Mcl-1 at 640 nM up to 2 hrs by immunoblotting analysis; format: functional, cell-based; summary of the method: as §2
[29] = test system: G-361; assay: Induction of apoptosis in human G361 cells assessed as increase in p53 after 24 hrs by immunoblotting analysis; format: functional, cell-based; summary of the method: as §2
[30] = molecular target: T1, Cyclin-dependent kinase 1; assay: Inhibition of CDK1 in human G361 cells sensitized with nocodazole assessed as PP1alpha phosphorylation at Thr320 at 640 nM after 4 hrs by immunoblotting analysis; format: cell-based; conditions: G-361; summary of the method: as §3
[31] = molecular target: Cyclin-dependent kinase 2/cyclin E1 (Homo sapiens) (UniProt P24864+P24941); assay: Ratio of roscovitine IC50 to compound IC50 for human recombinant CDK2/Cyclin E; format: protein-complex assay
[32] = test system: G-361; assay: Induction of apoptosis in human G361 cells assessed as decrease in Mcl-1 protein level at 300 nM after 24 hrs by immunoblotting analysis; format: functional, cell-based; summary of the method: as §2
[33] = molecular target: Cyclin-dependent kinase 7 (Homo sapiens) (UniProt P50613); assay: Inhibition of CDK7 in human G361 cells assessed as reduction of phosphorylation of CDK2 at T160 by immunoblotting analysis; format: cell-based; conditions: G-361; summary of the method: as §2
[34] = test system: G-361; assay: Induction of apoptosis in human G361 cells assessed as induction of PARP-1 clevage at 300 nM after 24 hrs by immunoblotting analysis; format: functional, cell-based; summary of the method: as §2
[35] = test system: G-361; assay: Induction of apoptosis in human G361 cells assessed as dephosphorylation of retinoblastoma protein at Ser780 at 640 nM up to 1 hr by immunoblotting analysis; format: functional, cell-based; summary of the method: as §2
[36] = molecular target: Cyclin-dependent kinase 5/CDK5 activator 1 (Homo sapiens, UniProt Q00535); assay: Inhibition of CDK5/p35 (unknown origin) using histone H1 as substrate; format: protein-complex assay; summary of the method: as §1
Cyclin-dependent kinase 5/CDK5 activator 1, sequence (Q00535 whole entry): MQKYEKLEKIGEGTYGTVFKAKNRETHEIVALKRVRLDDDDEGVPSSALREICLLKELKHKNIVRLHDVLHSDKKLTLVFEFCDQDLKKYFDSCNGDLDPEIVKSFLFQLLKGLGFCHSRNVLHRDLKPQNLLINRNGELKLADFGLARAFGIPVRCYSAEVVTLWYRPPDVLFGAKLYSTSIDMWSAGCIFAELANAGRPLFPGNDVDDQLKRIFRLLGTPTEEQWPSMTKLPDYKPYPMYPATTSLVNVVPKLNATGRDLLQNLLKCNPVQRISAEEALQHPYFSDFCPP
Cyclin-dependent kinase 5/CDK5 activator 1, sequence (Q15078 whole entry, further chain): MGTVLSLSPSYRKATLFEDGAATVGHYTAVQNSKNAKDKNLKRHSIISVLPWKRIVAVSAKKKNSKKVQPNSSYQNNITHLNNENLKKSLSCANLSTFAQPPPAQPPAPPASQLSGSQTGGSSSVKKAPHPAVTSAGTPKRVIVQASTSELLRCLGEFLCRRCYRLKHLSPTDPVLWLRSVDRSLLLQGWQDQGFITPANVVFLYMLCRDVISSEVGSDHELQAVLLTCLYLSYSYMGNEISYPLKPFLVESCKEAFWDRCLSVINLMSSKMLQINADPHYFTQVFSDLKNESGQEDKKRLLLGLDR

[37] = test system: HCT-116; assay: Cytotoxicity against human HCT116 cells assessed as growth inhibition after 72 hrs by calcein AM staining-based fluoroscence assay; format: functional, cell-based; conditions: HCT-116, 72 h
[38] = test system: G-361; assay: Induction of apoptosis in human G361 cells assessed as decrease in Mcl-1 at 300 nM after 24 hrs by immunoblotting analysis; format: functional, cell-based; summary of the method: as §2
[39] = test system: G-361; assay: Induction of apoptosis in human G361 cells assessed as decrease in Mcl-1 after 24 hrs by immunoblotting analysis; format: functional, cell-based; summary of the method: as §2
[40] = test system: G-361; assay: Induction of apoptosis in human G361 cells assessed as dephosphorylation of RNA polymerase 2 at Ser2 at 640 nM up to 1 hr by immunoblotting analysis; format: functional, cell-based; summary of the method: as §2

NC1CCC(Nc2nc(NCc3ccc(-c4ccccc4O)nc3)c3ncn(C4CCCC4)c3n2)CC1 (stereo not given)
IC50 [1]: 0.018 µM
Activity [2]: Active
IC50 [3]: 0.306 µM
Activity [4]: Active
Activity [5]: Active
Activity [6]: Active
Activity [7]: Active
inhibition [8]: Active
Activity [9]: Active
Inhibition of RNA polymerase II Ser2 phosphorylation (qualitative) [10]: Active
IC50 [11]: 0.024 µM
Activity [12]: Active
Activity [13]: Active
IC50 [14]: 0.0109 µM
Activity [15]: Active
inhibition [16]: Active
IC50 [17]: 0.016 µM
Activity [18]: Active
inhibition [19]: Active
Activity [20]: Active
IC50 [21]: 0.014 µM
inhibition [22]: Active
Activity [23]: Active
IC50 [24]: 0.016 µM
IC50 [25]: 0.0071 µM
Activity [26]: Active
Activity [27]: Active
Activity [28]: Active
Activity [29]: Dose-dependent effect
inhibition [30]: Active
Ratio IC50 [31]: 20
Activity [32]: Active
inhibition [33]: Active
Activity [34]: Active
Activity [35]: Active
IC50 [36]: 0.0187 µM
IC50 [37]: 0.035 µM
Activity [38]: Active
Activity [39]: Dose-dependent effect
Activity [40]: Active
